The results in this text go back to ChEMBL document CHEMBL1132389, “Novel farnesol and geranylgeraniol analogues: A potential new class of anticancer agents directed against protein prenylation” (J Med Chem, 1999).

In series [1] the test system is NIH3T3. The series can be described thus: Inhibition of anchorage independent growth of H-Ras(61L)CVLL-transformed NIH3T3 fibroblasts in soft agar. It is filed as functional, cell-based. The following applies: Mus musculus. The essentials: (§1)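 NIH3T3 fibroblasts transfected with H-Ras(61L) (H-Ras-F) or H-Ras(61L)CVLL (H-Ras-GG), kept in DMEM with 10% calf serum and 1% antibiotic/antimycotic at 37 °C, 10% CO2. Two-layer soft agar (0.6% bottom, 0.3% top). Cells seeded in the top layer with compound in ethanol over a concentration range, added only at seeding. Grown 2 weeks at 37 °C. Colonies stained with p-iodonitrotetrazolium violet 24 h before image-analysis count. IC50 reported.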

In series [2] the test system is NIH3T3. The series can be described thus: Inhibition of anchorage independent growth of H-Ras(61L)-transformed NIH3T3 fibroblasts in soft agar. It is filed as functional, cell-based. The conditions noted are these: Mus musculus. The essentials: as §1
Series [3] deals with C=CC/C(=C\COP(=O)(O)OP(=O)(O)O)CC/C=C(\C)CCC=C(C)C. Nature of the series: (§2) Km determined in continuous spectrofluorimetric assay. The conditions noted are these: Homo sapiens. In kind it is protein-complex assay. The essentials:
(§3)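 Continuous fluorimetric assay with recombinant mammalian FTase and dansyl-GCVLS peptide. Buffer: Tris-HCl pH 7.0, DTT, MgCl2, ZnCl2, with 0.4% n-dodecyl-β-D-maltoside solution. Premixed 5 min at 30 °C. Isoprenoid diphosphate at final 0.10 to 5 μM. Reaction started with enzyme. Fluorescence (ex 350, em 486 nm) read for 300 s at 30 °C. Linear rate converted to μM/s using a separately measured enhancement factor for each substrate. Km derived from the rates.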

For series [4], the system named is C=C/C(=C\COP(=O)(O)OP(=O)(O)O)CC/C=C(\C)CCC=C(C)C. The series is described as §2. In kind it is protein-complex assay. The following applies: Homo sapiens. The essentials:
as §3

Series [5] deals with Geranylgeranyl transferase type I (Homo sapiens, UniProt P49354+P53609). Nature of the series: Inhibition of recombinant Geranylgeranyl transferase type I in scintillation proximity assay. In kind it is protein-complex assay. Put shortly: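 Recombinant mammalian GGTase I in scintillation proximity assay with streptavidin beads, using tritiated GGPP and biotin-Aha-TKCVIL peptide as substrates. Run in the same manner as the FTase assay. IC50 and Ki values determined.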

Series [6] has as its target Protein farnesyl/geranylgeranyl transferase (Homo sapiens) (UniProt P49354+P49356+P53609). Nature of the series: Relative IC50 for farnesyl and geranylgeranyl transferase. It is filed as protein-complex assay.
In series [7] the target is T1, Protein farnesyltransferase (Homo sapiens, UniProt P49354+P49356). The series can be described thus: Inhibition of recombinant farnesyltransferase (mFTase) in scintillation proximity assay. It is filed as protein-complex assay. The essentials: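 Recombinant mammalian FTase in scintillation proximity assay with streptavidin beads. Substrates: tritiated FPP (15–30 Ci/mmol, final 0.12 μM) and biotin-Aha-TKCVIM peptide (final 0.1 μM). IC50 determined. Ki from the same system with varied tritiated FPP concentrations.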
A general note: In a scintillation proximity assay essentially only radioactivity close to the scintillant gives light.

Series [8] deals with T1, Protein farnesyltransferase. Nature of the series: Relative Vmax compared to FPP in continuous spectrofluorimetric assay.

As to `C=C/C(=C\CO)CC/C=C(\C)CCC=C(C)C`, the IC50 – broadly, the concentration at which inhibition is half-maximal – was 14.1 µM in series [1] and 10.9 µM in series [2].
For `C=C/C(=C\CO)CC/C=C(\C)CC/C=C(\C)CCC=C(C)C` the same measures were 13.9 µM and 18 µM.
For `CC/C(=C\CO)CC/C=C(\C)CCC=C(C)C` the same measures were above 25 µM and above 25 µM.
With “Protein farnesyltransferase (Homo sapiens) (from UniProt P49354+P49356)”, the Km (usually the substrate concentration at which the rate is half of its maximum) in series [3] came to 0.703 µM; in series [4], 0.156 µM.
Consider `CC(C)=CCC/C(C)=C/CC/C(=C/COP(=O)(O)OP(=O)(O)O)C(C)(C)C`, for which the IC50 in series [5] is 50 µM; in series [7], 0.031 µM. Further, the Ratio in series [6] came out at 1600.
As for `C=CC/C(=C\COP(=O)(O)OP(=O)(O)O)CC/C=C(\C)CCC=C(C)C`, the values for the IC50 in series [5] and in series [7] were above 100 µM and 0.189 µM, respectively. Further, the Ratio in series [6] is above 530. In series [8], this compound gave a Krel of 0.0711.
Turning to `C=C/C(=C\COP(=O)(O)OP(=O)(O)O)CC/C=C(\C)CC/C=C(\C)CCC=C(C)C`, the IC50 in series [5] was 3.05 µM; in series [7], 0.715 µM. Also, the Ratio in series [6] is 4.3.
For `C=CC/C(=C\COP(=O)(O)OP(=O)(O)O)CC/C=C(\C)CC/C=C(\C)CCC=C(C)C`, the Ratio in series [6] turned out to be 7.5. The IC50 in series [7] came out at 0.453 µM.
Take `C=CC/C(=C\CO)CC/C=C(\C)CCC=C(C)C`: the IC50 in series [1] is above 25 µM; in series [2] it was 10.2 µM.
As for `CC/C(=C\COP(=O)(O)OP(=O)(O)O)CC/C=C(\C)CCC=C(C)C`, the IC50 in series [5] is above 100 µM; in series [7] it was 0.215 µM. Besides, the Ratio in series [6] was above 460.
On to `CC(C)=CCC/C(C)=C/CC/C(=C/CO)c1ccccc1`, for which the IC50 in series [1] and in series [2] was above 25 µM throughout.
Take `C=CC/C(=C\CO)CC/C=C(\C)CC/C=C(\C)CCC=C(C)C`: the IC50 in series [1] was 4.6 µM; in series [2], above 25 µM.
For `CC(C)=CCC/C(C)=C/CC/C(=C/COP(=O)(O)OP(=O)(O)O)c1ccccc1`, the IC50 is above 100 µM in series [5] and 0.299 µM in series [7]. In addition, in series [6], the Ratio was above 340.
`C=C/C(=C\COP(=O)(O)OP(=O)(O)O)CC/C=C(\C)CCC=C(C)C`: the results for the IC50 in series [5] and in series [7] were 100 µM and 0.173 µM, respectively. Also, in series [6], the Ratio was found to be 600. This compound came in with a Krel in series [8] of 0.524.
